Source: PubChem
OXTR agonist = human OXTR agonists, primary screen, fluorescence, CHO-OTR cells, Fluo-8 calcium; 0.32% of 320,000 active; activation, % at 3 µM; AID 2435, 2010; Fluo-8 calcium fluorescence; normalized: DMSO 0%, oxytocin 100%; Oxytocin receptor (Homo sapiens), P30559;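 active = activation above the mean of all tested compounds plus 3 SD, cutoff set per screening run, cut at about 20% in these data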;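 note: peak over basal fluorescence ratio from a 100 s FLIPR kinetic read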
Target sequence (P30559 whole entry, looked up): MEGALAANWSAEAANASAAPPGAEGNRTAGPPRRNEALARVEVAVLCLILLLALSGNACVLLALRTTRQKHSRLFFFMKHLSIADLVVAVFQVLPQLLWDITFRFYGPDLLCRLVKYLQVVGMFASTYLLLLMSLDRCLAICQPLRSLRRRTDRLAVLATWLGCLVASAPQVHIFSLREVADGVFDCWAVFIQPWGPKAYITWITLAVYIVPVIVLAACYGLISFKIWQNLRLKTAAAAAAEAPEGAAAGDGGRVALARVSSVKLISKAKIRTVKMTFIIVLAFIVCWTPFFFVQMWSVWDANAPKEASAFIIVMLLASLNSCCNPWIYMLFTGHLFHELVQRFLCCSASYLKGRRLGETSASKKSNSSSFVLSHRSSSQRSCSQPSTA
OXTR potentiator = human OXTR potentiators, primary screen, fluorescence, CHO-OTR cells, Fluo-8 calcium. 0.061% of 320,000 active. Fluo-8 calcium fluorescence, potentiator mode; 0% = oxytocin EC15, 100% = EC100. activation, % at 3 µM;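 active = activation above that plate's cutoff, the mean activation of tested compounds plus 3 SD, cut at about 6.6% in these data, passing the limit was not always enough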;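 note: 100% uses oxytocin at 75 nM as the full agonist control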
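Material: human OTR in CHO cells. Compound: 3.0 µM, one dose. Timing: compound 6 min at room temperature before oxytocin, 100 s read. Evaluation: % activation of max/min ratio relative to oxytocin controls. Replication: single well per compound, singlicate. Signal: Fluo-8 calcium dye fluorescence.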
TAAR1 antag = human TAAR1 antagonists, primary screen, Fluo-8 calcium fluorescence, CHO RD-HGA16 cells; Trace amine-associated receptor 1 (Homo sapiens), Q96RJ0; antagonist; inhibition, % at 3 µM; 1.5% of 360,000 active; AID 624466, 2012;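 active = inhibition above a per-plate cutoff, the mean inhibition of test compounds on that plate plus 3 SD, cut at about 49% in these data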;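 note: 0% = DMSO plus EC80 beta-PEA response and 100% = DMSO alone without agonist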
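Test system – hTAAR1-expressing CHO RD-HGA16 cells, Gα16-coupled · Reagent – β-PEA at EC80 concentration, post-compound challenge · Compound dosing – 3 µM, single point · Timing – 140 s kinetic read after compound, 140 s after agonist · Detection – Fluo-8 intracellular calcium dye fluorescence, real-time kinetic reads · Control set – DMSO and EC80 PEA controls · Repeats – n of 1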
V1R ag counter = agonists of human V1a receptor, primary screen, counter-screen for OXTR agonist project, fluorescence, CHO-V1R cells | Vasopressin V1a receptor (Homo sapiens), P37288 | Fluo-8 calcium fluorescence, agonist mode; 0% DMSO, 100% 3 nM vasopressin | activation, % at 3 µM | 0.25% of 320,000 active | AID 2797, 2010;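 active = activation above the mean activation of all tested compounds plus 3 SD, per screening run, cut at about 20% in these data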;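 note: signal is peak over basal fluorescence ratio across a 100 second FLIPR read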
TAAR1 agonist = human TAAR1 agonists, primary screen, Fluo-8 calcium fluorescence, CHO RD-HGA16 cells; 0.99% of 360,000 active; activation, % at 3 µM; Trace amine-associated receptor 1 (Homo sapiens), Q96RJ0; vehicle wells 0%, saturating PEA agonist 100%; AID 624467, 2012;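 active = activation above the mean activation of all test compounds in the run plus 3 SD, cut at about 38% in these data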
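Test system: RD-HGA16 (CHO) cells co-expressing Gα16 and hTAAR1 / Benchmarks: DMSO vehicle as 0%, PEA at EC100 as 100% / Repeats: no replicates (n 1) / Measure: % activation from peak over basal fluorescence ratio, DMSO-to-PEA scaled / Timing: 17-24 h plating, Fluo-8 75 min 37 °C, 30 min RT / Technique: kinetic Fluo-8 calcium fluorescence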
Starred values were filed as active, the others as inactive; x = no result given. Only some compounds are listed: those with a hit (about 2.3% of all), similar ones and a draw of the others.

SMILES	OXTR agonist	OXTR potentiator	TAAR1 antag	V1R ag counter	TAAR1 agonist
C=CCn1c(SCC(=O)N(CC)CC)nc(O)cc1=O	0	-2	-1	0	2
COc1ccc(N(C)S(=O)(=O)c2cccc(C(=O)OCC(=O)NCc3ccccc3OC)c2)cc1	4	-6	57*	4	11
CCOc1ccc2ncc(S(=O)(=O)c3ccccc3)c(N3CCN(c4ccccc4)CC3)c2c1	0	-4	-26	0	0
CCN(CC)CCNC(=O)c1ccc(NC(=O)c2ccc(COc3ccccc3)cc2)cc1	x	x	52*	x	4
CCOC(=O)N1CCN(C(=O)C[C@@H]2C[C@@]3(C(=O)OC)CCCCC=C3N(Cc3ccccc3)C2=O)CC1	x	x	14	x	5
COc1cc(C=C2C(=O)C=CC2=O)ccc1O	x	x	37	x	43*
Cc1[nH]c2ccccc2c1C(c1ccccn1)N1CCCC1 (stereo not drawn)	0	0	13	0	0
O=C(/C=C/c1cccc(Cl)c1)c1ccc([N+](=O)[O-])o1	1	1	43	1	57*
O=C(Cn1c(=O)n(CCc2c[nH]c3ccccc23)c(=O)c2cccnc21)Nc1ccccc1F	5	-8	52*	3	12
Nc1ccc(-c2c3ccc(=O)cc-3oc3cc(O)ccc23)cc1C(=O)O	292*	-26	68*	261*	212*
CCOC(=O)c1ccccc1OCc1cc(/C=N/NC(=O)c2cccnc2)ccc1OC	-3	-5	81*	1	17
CCO[C@@H]1OC(C(=O)N2CCN(Cc3ccccc3)CC2)=C[C@H](c2ccc(Br)cc2)[C@H]1CCCO	2	-13	49*	11	13
CC(=O)c1ccc2cc3c(cc2c1)OCO3	x	x	9	x	0
COc1ccc(NC(=O)CN(C)C(=O)c2cc(-c3ccco3)nc3ccccc23)cc1	-1	-3	36	0	13
O=C(CSCc1ccco1)N1CCc2ccccc21	-1	1	x	0	x
Cn1cc(C(c2ccccn2)c2cn(C)c3ccccc23)c2ccccc21	7	-10	-11	4	41*
O=C(COc1ccc([N+](=O)[O-])cc1)Nc1ccc(S(=O)(=O)N2CCOCC2)cc1	16	-10	-7	12	47*
CCOC(=O)c1noc2c1CCC2	x	x	-12	x	1
CCOc1ccc(-c2c(C(=O)N/N=C/c3ccncc3)nnn2-c2nonc2N)cc1	0	-6	-29	5	13
COc1cccc(-c2cnc3c(NC(C)=O)cc(-c4cc(OC)c(OC)c(OC)c4)cn23)c1	x	x	51*	x	1
Cc1[nH]c2ccccc2c1/C=C(\C#N)C(=O)NCc1ccccc1	2	-7	-5	3	11
COc1cccc(NC(=O)c2oc3ccc(S(=O)(=O)N4CCOCC4)cc3c2C)c1	0	-2	52*	4	19
O=C(CNC(=O)c1ccc(Br)cc1)NCc1cccnc1	0	-3	8	0	-1
CC(C)n1c(SCC(=O)Nc2nc3c(s2)CCCC3)nc2c1c(=O)n(C)c(=O)n2C	1	-8	56*	2	25
CCOC(=O)N1CCN(c2ncnc3c2[nH]c2ccc(F)cc23)CC1	14	-21	17	8	23
CSc1ncnc2c1ccn2CC(=O)Nc1ccc(C)c(C)c1	1	-2	14	2	43*
Cc1cc(C(=O)COC(=O)c2ccc(Cl)c(S(N)(=O)=O)c2)c(C)n1C1CC1	2	-5	49*	1	10
CC(C)Cn1c2c(c(=O)[nH]c1=O)C(C(F)(F)F)(C(F)(F)F)N=C(CCC1CCCCC1)N2	0	-7	7	11	23
COc1cc(C(=O)OCC(=O)N2c3ccccc3NC(=O)C2(C)C)ccc1OCC(C)C	-1	-14	67*	-1	14
